Measurements collected from several papers.
Each line is one published result; the experiments were not run side by side.
Target: Beta-adrenergic receptor kinase 1 (GRK2, Homo sapiens, UniProt P25098)
Sequence (P25098 1-689, as in one of the studies): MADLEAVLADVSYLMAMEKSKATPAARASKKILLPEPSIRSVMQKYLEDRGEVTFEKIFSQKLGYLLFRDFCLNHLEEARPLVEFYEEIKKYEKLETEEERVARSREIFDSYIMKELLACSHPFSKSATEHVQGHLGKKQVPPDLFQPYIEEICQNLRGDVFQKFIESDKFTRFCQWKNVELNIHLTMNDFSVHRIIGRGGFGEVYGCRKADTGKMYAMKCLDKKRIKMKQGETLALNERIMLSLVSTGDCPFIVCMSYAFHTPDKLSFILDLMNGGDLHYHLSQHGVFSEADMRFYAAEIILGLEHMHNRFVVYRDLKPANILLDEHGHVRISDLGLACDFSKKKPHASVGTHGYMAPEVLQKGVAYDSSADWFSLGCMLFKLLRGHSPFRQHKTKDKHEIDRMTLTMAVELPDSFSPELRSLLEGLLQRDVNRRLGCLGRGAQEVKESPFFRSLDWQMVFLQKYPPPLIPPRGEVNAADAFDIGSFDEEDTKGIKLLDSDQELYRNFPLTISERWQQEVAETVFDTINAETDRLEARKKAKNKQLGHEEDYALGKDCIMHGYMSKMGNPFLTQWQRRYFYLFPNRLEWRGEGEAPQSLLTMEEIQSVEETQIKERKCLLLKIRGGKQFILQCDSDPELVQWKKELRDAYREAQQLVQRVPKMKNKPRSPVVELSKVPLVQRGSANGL

`Nc1ncc2c(n1)-c1c([nH]c3ccc(C#CC4CC4)cc13)CCCC2` gave a remaining binding of 87% (binding; competition with immobilised ligand; 1 µM).
`COc1ccnn2ncc(-c3ccnc(N(C)C)n3)c12` has a remaining binding of 100% (binding; 1 µM).
For `CNC(=O)Nc1ccc2c(c1)CC[C@@]21OC(=O)N(CC(=O)N(Cc2ccc(F)cc2)[C@@H](C)C(F)(F)F)C1=O`, the remaining binding was 74% (cell-free assay; competition with immobilised ligand; 1 µM).
The remaining binding of `CN(CCCC(F)(F)F)c1nccc(-c2cnn3ncccc23)n1` is reported as 61% (binding; competition with immobilised ligand; 1 µM).
The remaining binding of `CCCCN(CCCC)C(=O)CN1C[C@H](c2cc(OC)c3c(c2)OCO3)[C@@H](C(=O)O)[C@@H]1CC(C)(C)CCC` is reported as 71.8% (cell-free assay; competition with immobilised ligand; 1 µM).
The remaining binding of `COc1cnc(Nc2cccc(S(N)(=O)=O)c2)nc1N1CCN(c2ccccc2)C(=O)C1` is reported as 68% (binding; competition with immobilised ligand; 1 µM).
With `Cc1c(C(=O)O)cc(-c2ccc(C3CCNCC3)cc2)c2ccc(-c3ccc(C(F)(F)F)cc3)cc12` the remaining binding was 100% (binding; competition with immobilised ligand; 1 µM).
`COc1ncc2cc3ccccc3nc2c1C#N` gave a remaining binding of 100% (cell-free assay; competition with immobilised ligand; 5 µM).
The remaining binding of `O=C(NCCCN1CCOCC1)c1ccc(Nc2ncc(Cl)c(-c3ccc(Cl)s3)n2)cc1` is reported as 91% (binding; competition with immobilised ligand; 1 µM).
With `CNCc1ccccc1-c1csc([C@@H](C)Nc2nc(C)nc3cc(OC)c(OC)cc23)c1` the remaining binding was 86% (cell-free assay; competition with immobilised ligand; 1 µM).
With `COc1cnc(Nc2cccc(S(N)(=O)=O)c2)nc1N1CCN(c2ccccc2)CC1` the remaining binding was 88% (binding; competition with immobilised ligand; 1 µM).
For `c1ccc(N2CCN(Cc3nc4ccccc4[nH]3)CC2)nc1`, the remaining binding was 90% (binding; competition with immobilised ligand; 1 µM).
`c1cnn2ncc(-c3ccnc(N4CCC45COC5)n3)c2c1` gave a remaining binding of 48% (binding; competition with immobilised ligand; 1 µM).
The remaining binding of `O=C(c1ccc(Nc2ncc(Cl)c(-c3cc4ccccc4s3)n2)cc1)N1CCC(N2CCCC2)CC1` is reported as 71% (binding; competition with immobilised ligand; 1 µM).
For `CN(c1nccc(-c2cnn3ncccc23)n1)C1CC1`, the remaining binding was 64% (binding; 1 µM).
With `O=C(NCC1CCOCC1)c1n[nH]cc1NC(=O)c1c(F)cccc1F` the remaining binding was 71% (binding; competition with immobilised ligand; 1 µM).
For `CN(C)c1ncc(F)c(-c2cnn3ncccc23)n1`, the remaining binding was 88% (binding; competition with immobilised ligand; 1 µM).
`O=C(c1ccc(Nc2ncc(Cl)c(-c3ccc(Cl)s3)n2)cc1)N1CCC(N2CCCC2)CC1` gave a remaining binding of 98% (binding; competition with immobilised ligand; 1 µM).
The remaining binding of `Cc1nc(Cc2cccc(C(F)(F)F)c2)sc1-c1ccc(C(N)=O)nc1` is reported as 100% (cell-free assay; competition with immobilised ligand; 1 µM).
`C[C@H]1CCN(c2nccc(-c3cnn4ncccc34)n2)C1` has a remaining binding of 50% (binding; competition with immobilised ligand; 1 µM).
